Assay outcomes from PubChem BioAssay.
Compounds with a hit are over-represented: about 2.1% of the library has one in this group of screens.
C2C12 statin: protects C2C12 myotubes from simvastatin toxicity. ATP luminescence, 48 h; scaled: DMSO 0, geranylgeraniol control 100. rescue of ATP level, % at 7.49 µM. hit rate 0.78% among 330,000. AID 602340;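 active = mean ATP rescue above about 67%, or every replicate alone reaching that limit, limit read from the data, passing the limit was not always enough; inconclusive = no clear call, values can overlap the other calls; inactive = mean under the limit and some replicate under it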;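 also: myotubes were challenged with 10 µM simvastatin during compound exposure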
Cneo AK release: Cryptococcus neoformans lysis via adenylate kinase release; C. neoformans lysis, adenylate kinase release luminescence, 4 h; normalised: neutral wells 0, clomiphene wells 100; lysis activity, % at 15 µM; hit rate 0.2% among 360,000; AID 651654;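 active = mean lysis activity across replicates of at least 80%, whatever share of replicates individually reach that level; inactive = mean lysis activity below 80%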
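Material – log-phase Cryptococcus neoformans yeast cells · Input – 5 × 10^6 yeast cells/mL · Medium – fresh YPD growth medium · Doses – single compound concentration per well · Timing – static 4 h at 37 °C with compound, 1 h detection · Detection – adenylate kinase release luminescence · Read-out – signal increase indicating cell lysis · Control set – Clomiphene as positive lysis control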
Xi reactivation: reactivates the inactive X chromosome in mouse fibroblasts. hit rate 0.055% among 360,000. XiGFP mouse fibroblasts, % GFP-positive cells imaging, 3 d; cells co-treated with 5-aza-dC sensitizer; scaled so ellipticine positive control = 100%. activation, % at 7.58 µM;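 active = mean normalized replicate activation at least 10% and every replicate at or above 10%; inconclusive = only one of the two criteria met; inactive = mean below 10% and not all replicates reach 10%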;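 also: 0% = median of on-plate neutral control wells and 100% = ellipticine 6 µM median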
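Schedule: 3 d treatment, 15 min room-temperature fixation; system: 68-5-11 XiGFP fibroblast line; buffer or medium: DMEM plus 5-aza-dC sensitizer; control set: ellipticine 6 µM positive control; compound: one concentration, pinned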
DENV2 CPE rescue: protects cells from dengue virus 2 cytopathic effect; DENV2-infected cells, cytopathic effect rescue, plate reader; hit rate 1.7% among 350,000; CPE inhibition, % at 9.99 µM; in the data active = CPE inhibition above about 20%, passing the limit was not always enough; inconclusive = no clear call, values can overlap the other calls; tested in BHK-21 cells;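 also: 0% = median of neutral control wells and 100% = median of positive control wells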
An asterisk follows results filed as active; ? = inconclusive; / = not tested or not shown.

SMILES	C2C12 statin	Cneo AK release	Xi reactivation	DENV2 CPE rescue
CNC(=O)C[C@H]1CC[C@H]2[C@@H](COc3ccc(NC(=O)c4ccc(F)c(F)c4)cc3C(=O)N2C)O1	-4	11	2	52*
CCOC(=O)N1CCN(C(=O)CN(Cc2ccccc2)S(=O)(=O)c2ccc(OC)c(C)c2)CC1	/	0	/	/
O=C(NC(=S)Nc1cc(Cl)ccc1N1CCOCC1)c1ccccc1[N+](=O)[O-]	/	340*	0	0
COc1ccc(C#Cc2ccc3c(c2)[C@]2(C(=O)N3)[C@H](c3ccc(O)cc3)N3[C@H](c4ccccc4)[C@H](c4ccccc4)OC(=O)[C@H]3[C@@H]2C(=O)NC[C@H](O)c2ccccc2)cc1	/	0	/	-2
Cc1ccc2c(COC(=O)CNC(=O)c3ccccc3)cc(=O)oc2c1	/	/	0	118*
C=CCn1c(C)nnc1SCC(=O)NC1CC1	-5	0	0	93*
COc1ccc(S(=O)(=O)Nc2ccc3c(c2)C(=O)N([C@H](C)CO)C[C@H](C)[C@H](CN(C)Cc2ccc(C(=O)O)cc2)OCCCC[C@@H](C)O3)cc1	/	-3	-1	0
COc1ccc(NC(=O)N[C@H]2C=C[C@@H](CC(=O)NC3CCC3)O[C@H]2CO)cc1	-4	-2	-1	6
COc1ccc(CNc2oc(-c3cccc4ccccc34)nc2C#N)cc1	-12	1	/	-5
CN(C(=O)Nc1ccc(F)cc1)[C@H]1C[C@H]2c3[nH]c4ccccc4c3CCN2C(=O)[C@H]1CO	9	0	0	44*
CC(C)(C)[S@@](=O)N1Cc2cc(C(=O)NCCc3ccncc3)nc(-c3cccc(-c4ccc(C#N)cc4)c3)c2[C@H]1CCO	-7	23	0	-4
Cc1ccc(OCC(O)CNC(=O)c2ccccc2C(=O)O)cc1 (stereo not given)	105*	-6	/	/
C[C@H](CO)N1C[C@H](C)[C@H](CN(C)Cc2ccc(Cl)c(Cl)c2)Oc2c(NC(=O)Nc3ccccc3)cccc2C1=O	22	90*	-1	2
CC(C)NC(=O)Nc1ccc2c(c1)CC(=O)N([C@H](C)CO)C[C@@H](C)[C@@H](CN(C)Cc1ccc(Oc3ccccc3)cc1)O2	-75	105*	0	-20
COc1ccc(NC(=O)N(C)C[C@@H]2OCCCC[C@H](C)Oc3ccc(NS(=O)(=O)c4ccccc4)cc3C(=O)N([C@H](C)CO)C[C@H]2C)cc1	/	-2	0	58*
O=C(C[C@@H]1CC[C@@H]2[C@H](COC[C@@H](O)CN2C(=O)c2ccc3c(c2)OCO3)O1)NCCN1CCCC1	/	/	0	-4
Cc1ccc(S(=O)(=O)N(CC(=O)NCc2ccccc2Cl)C(=O)N2CCN(C)CC2)cc1	-5	/	0	-4
CCC(=O)N1C[C@H](C)[C@H](OC)CN(C)C(=O)c2ccc(NC(=O)COC)cc2OC[C@@H]1C	-8	1	0	-9
C[C@H](CO)N1C[C@H](C)[C@H](CN(C)C(=O)Nc2ccc(F)cc2)Oc2ncc(-c3ccc(F)cc3)cc2C1=O	48	/	0	/
Cc1ccc(N2CC(O)Cn3c2nc2c3c(=O)n(C)c(=O)n2C)cc1 (stereo not given)	1	13	0	-5
C=CCN1CCN(C(c2ccccc2)c2nnnn2CCC(C)C)CC1 (stereo not given)	71*	2	/	/
COc1cc(OC)cc(-c2oc3cccnc3c2C#CCCO)c1	-2	4	0	-8
CN1C(=O)c2cc(NC(=O)c3cccc(F)c3)ccc2OC[C@H]2O[C@@H](CC(=O)NCC3CC3)CC[C@H]21	/	/	0	21*
C/C=C/c1ccc([C@@H]2[C@@H](CO)N(C(=O)NCCC)[C@H]2CN(C)C(=O)CC)cc1	29	0	0	78*
